From paper PMC2752669 (Biochemistry, 2009)
Ends that are not written are not given here.

Experiments:
[1] = system: A-site RNA hp-AS-pwk annealed to 5'-biotin-DNA; assay: Peptide bead ELISA assay, hp-AS-pwk; assay type: binding, E. coli; conditions: 1 μM biotin-tagged RNA, 4 days, 4 °C; anti-biotin-alkaline phosphatase, BCIP
How it was run: (§1)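 Peptide beads washed, blocked overnight at 4 °C, then incubated 4 days at 4 °C with 1 μM biotin-tagged RNA (fresh RNA added daily) in HEPES-KOH pH 7.5/100 mM KCl/5 mM MgCl2 buffer. Buffer-only beads served as background. Detection: anti-biotin–alkaline phosphatase (1:8000, 1 h, room temperature), then BCIP (0.165 μg/μl, pH 9.5) overnight at 4 °C.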

[2] = system: helix 17 (h17) RNA from 16S rRNA; assay: Peptide bead ELISA assay, h17 control; assay type: binding; conditions: biotin-tagged h17, 4 days, 4 °C; anti-biotin-alkaline phosphatase, BCIP
How it was run: as §1

other RNA targets = assay: Preliminary in vitro solution binding studies
[3] = system: hp-AS (RNA, rRNA) GGCGUCACACCUUCGGGUGAAGUCGCC; assay: ESI-MS titration; conditions: NH4+ 100 mM; apparent; 100 mM NH4OAc, 50% 2-propanol, pH 6.7, 25 °C
[4] = system: A-site RNA hairpin hp-AS (bacterial 16S rRNA); assay: ESI-MS binding to hp-AS; set-up: species or system E. coli; conditions: 1 μM RNA
How it was run: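 Hairpin RNA renatured in 100 mM NH4OAc (pH 6.7). 1 μM RNA mixed with peptide (0–375 μM), room temperature, 10 min, in 50% 2-propanol/100 mM NH4OAc pH 6.7, then ESI-MS. Fraction bound taken from summed complex versus free-RNA peak intensities. Salt series: 34 μM peptide at 30–200 mM NH4OAc. pH series: 34 μM peptide, 100 mM NH4OAc, pH 5.0–7.6.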

[5] = system: A-site RNA hairpin hp-AS (bacterial 16S rRNA); assay: Enzymatic; assay type: binding, E. coli; conditions: 5 to 120 μM peptide, pH 7.2, 37 °C
How it was run: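 3′-32P-pCp-labelled hp-AS (1 μl, 250,000 cpm) preincubated with test peptide (0–120 μM) in 10 mM Tris-HCl pH 7.2, 15 mM NaCl, 1 mM EDTA, 37 °C, 1.5 h. RNase A (1 μl, 0.002 U/μl) was added to 5 μl final for 30 min at 37 °C, quenched on dry ice, formamide-denatured and gel-resolved beside an alkaline-hydrolysis ladder. Fraction bound versus peptide was curve-fitted for Kd; two independent experiments.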

[6] = system: A-site RNA hairpin hp-AS (bacterial 16S rRNA); assay: Isothermal titration calorimetry of peptide into hp-AS; assay type: binding, E. coli; conditions: 10 mM potassium phosphate, 100 mM KCl, pH 7.2, 10 °C; average of three independent experiments
How it was run: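 RNA and test peptide were dialysed against water, dried, redissolved in buffer and degassed at 5 °C for 7 min. After a 2 μl preliminary injection, which was discarded, 20 μl injections of peptide (250–600 μM) went into hp-AS RNA (20–40 μM), spaced 300 s. Heats of peptide dilution into buffer without RNA were subtracted.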

[7] = system: E. coli S30 extract translation system; assay: In vitro translation inhibition; assay type: biochemical
How it was run: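 E. coli S30 extract for circular DNA, with pBESTluc plasmid carrying firefly luciferase. Amino acids, S30 premix and increasing peptide concentrations in 50 μl, 37 °C for 1–2 h. Quenched on ice 5 min, luciferase reagent added, luminescence read. Background from a sample without DNA template.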

A-site RNA over TAR RNA = assay: ESI-MS competition, A-site RNA versus TAR RNA; assay type: binding; conditions: data not shown
LPLTPLP peptide on beads [8] = target: T1, LPLTPLP peptide on beads; assay: bead fluorescence
T1 chain: LPLTPLP

HPVHHYQ peptide on beads [9] = target: T2, HPVHHYQ peptide on beads; assay: bead fluorescence
T2 chain: HPVHHYQ

HPVHHYQ-NH2 peptide [10] = target: T3, HPVHHYQ-NH2 peptide; assay: RNase A footprinting
T3 chain: HPVHHYQ-NH2

HPVHHYQ-NH2 peptide [11] = target: T3, HPVHHYQ-NH2 peptide; assay: ITC
HPVHHYQ-NH2 peptide [12] = target: T3, HPVHHYQ-NH2 peptide; assay: RNase A footprinting
LPLTPLP peptide on beads [13] = target: T1, LPLTPLP peptide on beads; assay: bead ELISA
HPVHHYQ peptide on beads [14] = target: T2, HPVHHYQ peptide on beads; assay: bead ELISA

Q: Which “Bead ELISA response with A-site RNA” value [1] does the source give for HPVHHYQ here?
A: The value was “much stronger response than LPLTPLP”.

Q: What about the “Bead ELISA binding to h17” value [2] of the same molecule?
A: Its value is “No binding was observed”.

Q: Which “Binding to other RNA targets” value (other RNA targets) does the source give for LPLTPLP here?
A: Its value is “binds to other RNA targets”.

Q: What about the “Bead ELISA response with A-site RNA” value [1] of the same molecule?
A: Its value is “bind to the A-site RNA”.

Q: What about the “Bead ELISA binding to h17” value [2] of the same molecule?
A: Its value is “No binding was observed”.

Q: With H-HPVHHYQ-NH2 as the molecule, how does the Kd [3] read?
A: The Kd was 29 ± 2 µM.

Q: What does the source list for HPVHHYQ-NH2?
A: Effect of pH on ratio of free RNA to RNA-peptide complexes ([4]; pH 5.0 to 7.6, 100 mM NH4OAc, 50% IPA, 34 μM peptide, data not shown): no significant change; Kd ([4]; read-out: Apparent dissociation constant (ESI-MS), 0–375 μM peptide, 100 mM NH4OAc, pH 6.7, 50% 2-propanol, 25 °C, 10 min, average of three independent experiments): 29 ± 2 µM; Residues protected from RNase A cleavage [5]: residues G1494 and U1495 are protected by the peptide; Residues with enhanced RNase A cleavage [5]: enhanced at residues A1492 and A1493; Enthalpy ΔH [6]: -0.56 ± 0.05 kcal/mol; Entropy −TΔS [6]: -6.5 ± 0.3 kcal/mol; Inhibition of in vitro protein synthesis ([7]; 34 μM peptide, 37 °C, 1–2 h): no inhibition was observed; Remaining (luciferase) enzyme activity ([7]; 620 μM peptide, 37 °C, 1–2 h): approximately 50%; IC50 compared with neomycin ([7]; in vitro translation inhibition): high compared with the known antibiotic neomycin; Preference for A-site RNA over TAR RNA (A-site RNA over TAR RNA): five-fold preference for the A-site RNA over TAR RNA

Q: Which results are given for GGCAGAUCUCAGCCUGGGAGCUGUCUGCC (structured_RNA) [F-TAR]?
A: binding result (LPLTPLP peptide on beads [8]): no binding; binding result (HPVHHYQ peptide on beads [9]): no binding

Q: Does GGCGUCACACCUUCGGGUGAAGUCGCC (structured_RNA) [F-hp-AS] bind (LPLTPLP peptide on beads [8])?
A: Result: binds

Q: Does GGCGUCGCUACUUCGGUAAAAGUCGCC (structured_RNA) [F-human-hp-AS] bind (LPLTPLP peptide on beads [8])?
A: Result: no binding

Q: Does GGCGUCGCUACUUCGGUAAAAGUCGCC (structured_RNA) [F-human-hp-AS] bind (HPVHHYQ peptide on beads [9])?
A: Result: no binding

Q: With GGCGUCACACCUUCGGGUGAAGUCGCC (structured_RNA) [hp-AS] as the molecule, how does the Kd (HPVHHYQ-NH2 peptide [10]) read?
A: Its Kd is 18 ± 4 µM.

Q: What about the Kd (HPVHHYQ-NH2 peptide [11]) of the same molecule?
A: Its Kd is 2 ± 0.4 µM.

Q: What about the Kd (HPVHHYQ-NH2 peptide [12]) of the same molecule?
A: The Kd was 16 ± 4 µM.

B1: h17 annealed to 5'-biotin-DNA (mixed)
RNA: GGCGGGGAGGAAGGGAGUAAAGUUAAUACCUUUGCUCAUUGACGUUACCCGCCGGUGCGGAUGGCGAUUGCU
DNA: AGCAATCGCCATCCGCACC
Q: Does B1 bind (LPLTPLP peptide on beads [13])?
A: Result: no binding

Q: Does B1 bind (HPVHHYQ peptide on beads [14])?
A: Result: no binding
